Experimental data as given in article PMC3969268 (Journal of medicinal chemistry, 2012).

How the values were obtained:
[1] = molecular target: EcFtsZ-bound BoGTPγS (GTP binding pocket) (Escherichia coli, UniProt P0A9A6); assay: BoGTPγS fluorescence anisotropy competition assay, EcFtsZ; design: species or system E. coli; settings: 1 μM BoGTPγS, 5 μM FtsZ, competitor 0 to 40 μM
Outline: (§1)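 Competition anisotropy assay: 1 μM BODIPY-GTPγS with 0 or 5 μM FtsZ, plus test compound or unlabeled GTP (0–40 μM), in 50 mM Tris·HCl pH 7.4, 50 mM KCl, 2 mM magnesium acetate. After 5 min at 25 °C, probe anisotropy was read (ex 488/em 510 nm, 4 nm bandwidths), compared with FtsZ-free probe. Triplicates averaged.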

[2] = molecular target: EfFtsZ-bound BoGTPγS (GTP binding pocket) (Enterococcus faecalis, UniProt O08439); assay: BoGTPγS fluorescence anisotropy competition assay, EfFtsZ; design: species or system E. faecalis; settings: 1 μM BoGTPγS, 5 μM FtsZ, competitor 0 to 40 μM
[3] = molecular target: SaFtsZ-bound BoGTPγS (GTP binding pocket) (Staphylococcus aureus, UniProt P0A031); assay: BoGTPγS fluorescence anisotropy competition assay, SaFtsZ; settings: 1 μM BoGTPγS, 5 μM FtsZ, competitor 0 to 40 μM
Outline: as §1

[4] = molecular target: T1, EcFtsZ (Escherichia coli, UniProt P0A9A6); settings: previously reported; cited from earlier work
[5] = molecular target: T1, EcFtsZ; assay: FtsZ polymerization light-scattering; assay type: biochemical, E. coli
[6] = molecular target: T2, SaFtsZ (Staphylococcus aureus, UniProt P0A031); assay: FtsZ polymerization light-scattering; assay type: biochemical, S. aureus; settings: for extent of stimulation of FtsZ polymerization (A340): 40 μg/mL compound or comparator drug
T2 sequence (P0A031 1-390): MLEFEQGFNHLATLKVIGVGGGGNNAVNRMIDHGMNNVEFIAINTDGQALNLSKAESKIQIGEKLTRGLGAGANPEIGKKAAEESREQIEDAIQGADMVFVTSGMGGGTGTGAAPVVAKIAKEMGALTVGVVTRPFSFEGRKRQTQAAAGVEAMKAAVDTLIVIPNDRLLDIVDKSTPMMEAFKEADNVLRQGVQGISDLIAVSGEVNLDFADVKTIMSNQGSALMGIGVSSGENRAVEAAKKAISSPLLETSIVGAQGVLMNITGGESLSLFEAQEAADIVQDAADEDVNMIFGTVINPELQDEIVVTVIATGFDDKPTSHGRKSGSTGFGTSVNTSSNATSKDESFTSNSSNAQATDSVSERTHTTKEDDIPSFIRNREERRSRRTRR

[7] = test system: S. aureus 8325-4 (MSSA); assay: Time-kill assay; assay type: cell-based; settings: for reduction of bacterial number (CFUs): 8 × MIC (8 μg/mL)
Outline: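 Exponential-phase S. aureus 8325-4 was diluted in cation-adjusted Mueller-Hinton broth to 10^5–10^6 CFU/mL, with DMSO as vehicle control. Cultures were shaken at 37 °C and sampled at 0, 2, 4 and 6 h. Samples were plated on tryptic soy agar, centrifuged and resuspended when undiluted to avoid carry-over. Colonies were counted after 24 h at 37 °C.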

[8] = test system: E. coli N43 (acrA1)
[9] = molecular target: MAP-rich porcine β-tubulin (70% β-tubulin, 30% MAPs) (Sus scrofa, UniProt P02554); assay: Tubulin polymerization light-scattering; assay type: biochemical; settings: 2 mg/mL porcine β-tubulin, 1 mM GTP, 37 °C
[10] = molecular target: T3, E185A mutant SaFtsZ (Staphylococcus aureus, UniProt P0A031, E185A); assay: FtsZ polymerization light-scattering; assay type: biochemical, S. aureus
[11] = molecular target: T4, I228R mutant SaFtsZ (Staphylococcus aureus, UniProt P0A031, I228R); assay: FtsZ polymerization light-scattering; assay type: biochemical, S. aureus
[12] = molecular target: G196A mutant SaFtsZ (Staphylococcus aureus, UniProt P0A031, G196A); assay: FtsZ polymerization light-scattering; assay type: biochemical, S. aureus; settings: G196A mutant (not shown)
[13] = molecular target: T2, SaFtsZ; assay: Transmission electron microscopy of compound-induced FtsZ polymers, SaFtsZ; assay type: biochemical; settings: 20 μg/mL
[14] = test system: S. aureus; assay: Emergence of resistance, large inoculum approach; assay type: cell-based; settings: ~3 × 10^9 CFU/mL S. aureus on TSA plates with agent at 4- to 32-fold MIC; 24 h
[15] = molecular target: T4, I228R mutant SaFtsZ; assay: Fluorescence anisotropy binding affinity, I228R mutant SaFtsZ; design: species or system S. aureus; settings: ratio of Kd values
[16] = test system: S. aureus 8325-4 (MSSA); assay type: cell-based; settings: after 12 incubation cycles
[17] = molecular target: T1, EcFtsZ; assay: Transmission electron microscopy of compound-induced FtsZ polymers, EcFtsZ; assay type: biochemical, E. coli; settings: 20 μg/mL
[18] = molecular target: T3, E185A mutant SaFtsZ; assay: Fluorescence anisotropy binding affinity, E185A mutant SaFtsZ; design: species or system S. aureus; settings: ratio of Kd values
[19] = molecular target: E. faecalis FtsZ (EfFtsZ) (Enterococcus faecalis, UniProt O08439); assay: Fluorescence anisotropy determination of compound-FtsZ binding affinity, EfFtsZ; settings: for binding to FtsZ (qualitative; Kd not quantifiable): EfFtsZ
[20] = molecular target: EfFtsZ (Enterococcus faecalis, UniProt O08439); assay: FtsZ polymerization light-scattering; assay type: biochemical, E. faecalis; settings: compound 0 to 40 μg/mL, 10 μM protein, 1 mM GTP, 25 °C
[21] = molecular target: E. coli FtsZ (EcFtsZ) (Escherichia coli, UniProt P0A9A6); assay: Fluorescence anisotropy determination of compound-FtsZ binding affinity, EcFtsZ
[22] = molecular target: S. aureus FtsZ (SaFtsZ), wild-type (Staphylococcus aureus, UniProt P0A031); assay type: binding
[23] = test system: S. aureus; settings: known from literature; cited from earlier work
[24] = test system: S. aureus ATCC 33591 (MRSA); assay: MIC broth microdilution, S. aureus ATCC 33591; assay type: cell-based; settings: CAMH broth + 2% NaCl, 24 h, 37 °C
[25] = test system: E. faecalis ATCC 19433 (VSE); assay: MIC broth microdilution, E. faecalis ATCC 19433; assay type: cell-based; settings: CAMH broth, 24 h, 37 °C
[26] = test system: S. aureus Mu3 (MRSA); assay: MIC broth microdilution, S. aureus Mu3; assay type: cell-based; settings: S. aureus Mu3 (MRSA, hetero-GISA); CAMH broth + 2% NaCl, 24 h, 37 °C
[27] = test system: E. faecalis ATCC 51575 (VRE); assay: MIC broth microdilution, E. faecalis ATCC 51575; assay type: cell-based; settings: CAMH broth, 24 h, 37 °C
[28] = test system: S. aureus 8325-4 (MSSA); assay: MIC broth microdilution, S. aureus 8325-4; assay type: cell-based; settings: S. aureus 8325-4 (MSSA); CAMH broth, 24 h, 37 °C; ≥90% growth inhibition

MAP-rich porcine β-tubulin (70% β-tubulin, 30% MAPs), sequence (P02554 whole entry): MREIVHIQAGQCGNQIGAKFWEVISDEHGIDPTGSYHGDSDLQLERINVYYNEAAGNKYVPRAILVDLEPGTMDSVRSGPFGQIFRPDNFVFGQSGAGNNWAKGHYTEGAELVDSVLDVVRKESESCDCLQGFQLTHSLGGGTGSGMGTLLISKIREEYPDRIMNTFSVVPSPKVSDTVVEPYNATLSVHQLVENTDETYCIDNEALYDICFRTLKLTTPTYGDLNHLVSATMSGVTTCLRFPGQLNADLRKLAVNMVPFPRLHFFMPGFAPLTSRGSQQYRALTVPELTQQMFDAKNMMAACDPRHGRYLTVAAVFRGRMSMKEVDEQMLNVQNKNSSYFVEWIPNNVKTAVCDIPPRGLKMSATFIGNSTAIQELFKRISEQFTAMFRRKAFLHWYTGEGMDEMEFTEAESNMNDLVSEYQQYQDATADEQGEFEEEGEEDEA
MAP-rich porcine β-tubulin (70% β-tubulin, 30% MAPs), sequence (P02550 whole entry partner): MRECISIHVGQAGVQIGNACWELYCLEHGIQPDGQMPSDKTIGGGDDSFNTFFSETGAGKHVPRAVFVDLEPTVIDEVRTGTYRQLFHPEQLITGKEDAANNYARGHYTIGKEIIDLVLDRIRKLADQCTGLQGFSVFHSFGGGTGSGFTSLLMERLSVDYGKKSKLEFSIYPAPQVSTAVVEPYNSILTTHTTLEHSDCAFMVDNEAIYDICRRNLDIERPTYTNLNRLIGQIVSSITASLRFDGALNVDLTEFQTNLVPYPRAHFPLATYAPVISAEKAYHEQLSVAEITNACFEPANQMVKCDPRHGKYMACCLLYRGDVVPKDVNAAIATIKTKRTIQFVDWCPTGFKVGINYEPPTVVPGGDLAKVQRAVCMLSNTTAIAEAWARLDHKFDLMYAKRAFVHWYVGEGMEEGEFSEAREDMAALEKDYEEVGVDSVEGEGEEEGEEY
T1 sequence (P0A9A6 whole entry): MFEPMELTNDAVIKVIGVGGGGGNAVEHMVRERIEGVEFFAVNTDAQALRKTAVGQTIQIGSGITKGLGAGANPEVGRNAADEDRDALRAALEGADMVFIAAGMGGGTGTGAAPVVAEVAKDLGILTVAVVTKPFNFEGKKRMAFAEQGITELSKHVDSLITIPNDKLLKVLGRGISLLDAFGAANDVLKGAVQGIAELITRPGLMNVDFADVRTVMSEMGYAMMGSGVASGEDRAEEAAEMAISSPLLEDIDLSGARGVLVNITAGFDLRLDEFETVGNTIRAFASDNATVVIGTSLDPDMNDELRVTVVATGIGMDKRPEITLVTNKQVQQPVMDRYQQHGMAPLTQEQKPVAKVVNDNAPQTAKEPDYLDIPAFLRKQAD
E. coli FtsZ (EcFtsZ), sequence (P0A9A6 whole entry): as above
EcFtsZ-bound BoGTPγS (GTP binding pocket), sequence (P0A9A6 whole entry): as above

## Nc1nc2c(ncn2[C@@H]2O[C@H](COP(=O)(O)OP(=O)(O)OP(=O)(O)O)[C@@H](O)[C@H]2O)c(=O)[nH]1 [GTP, reference compound]
[1]
  effect on anisotropy of FtsZ-bound BoGTPγS: marked, concentration-dependent decrease
[2]
  effect on anisotropy of FtsZ-bound BoGTPγS: marked, concentration-dependent decrease
[3]
  effect on anisotropy of FtsZ-bound BoGTPγS: marked, concentration-dependent decrease

## NC(=O)c1c(F)ccc(OCc2nc3cc(Cl)cnc3s2)c1F [PC190723]
[4]
  impact on EcFtsZ polymerization: does not affect the polymerization

## CC1(C)S[C@@H]2[C@H](NC(=O)[C@H](N)c3ccccc3)C(=O)N2[C@H]1C(=O)[O-].[Na+] [ampicillin, reference compound]
[5]; 40 μg/mL compound or comparator drug
  extent of stimulation of FtsZ polymerization (A340): negligible impact

## CCC[C@@H]1C[C@@H](C(=O)N[C@@H]([C@H]2O[C@H](SC)[C@H](O)[C@@H](O)[C@H]2O)[C@H](C)Cl)N(C)C1.Cl [clindamycin, reference compound]
[6]; SaFtsZ
  extent of stimulation of FtsZ polymerization (A340): negligible impact

## CC(C)(C)c1ccc(-c2cccc(CNC(=N)N)c2)cc1 [compound 13, 1-((4′-(tert-Butyl)-[1,1′-biphenyl]-3-yl)methyl)guanidine]
[7]; within 2 h
  reduction of bacterial number (CFUs): three logs
[7]; within 6 h
  reduction of bacterial number (CFUs): four logs
[7]; both agents at 8 × MIC
  rate of kill relative to vancomycin: approximately 100 times
[8]
  AcrAB efflux pump substrate (inferred from MIC N43 vs W4573): substrate for the AcrAB efflux transporter
[9]; 40 μg/mL
  impact on tubulin polymerization (A340): negligible impact
[1]
  effect on anisotropy of FtsZ-bound BoGTPγS: does not significantly alter the anisotropy
[10]; 10 μg/mL
  impact on SaFtsZ polymerization (A340): essentially no effect
[10]; 20 μg/mL
  magnitude of stimulation of SaFtsZ polymerization (A340): markedly lower than that observed for wild-type SaFtsZ
[2]
  effect on anisotropy of FtsZ-bound BoGTPγS: does not significantly alter the anisotropy
[11]; 10 μg/mL
  impact on SaFtsZ polymerization (A340): essentially no effect
[11]; 20 μg/mL
  magnitude of stimulation of SaFtsZ polymerization (A340): markedly lower than that observed for wild-type SaFtsZ
[5]; compound 0 to 40 μg/mL, 10 μM protein, 1 mM GTP, 25 °C
  impact on FtsZ polymerization dynamics (A340): increases both the kinetics and extent
[12]
  effect of G196A mutation on stimulation of SaFtsZ polymerization by compound: negligible effect
[13]
  FtsZ polymer assembly and bundling by EM: promotes both the assembly and bundling of SaFtsZ polymers
[3]
  effect on anisotropy of FtsZ-bound BoGTPγS: does not significantly alter the anisotropy
[14]
  agent-containing plates on which colonies were observed: none
[15]
  affinity for I228R mutant lower than for wild-type SaFtsZ: approximately 10 fold
[16]
  change of MIC over repeated incubation cycles: did not change to any significant degree
[17]
  FtsZ polymer assembly and bundling by EM: promoting only the assembly, and not the bundling, of EcFtsZ polymers
[18]
  affinity for E185A mutant lower than for wild-type SaFtsZ: approximately 10 fold
[19]; ratio of Kd values
  affinity for EfFtsZ lower than affinity for SaFtsZ and EcFtsZ: approximately 6 fold
[6]; SaFtsZ, compound 0 to 40 μg/mL, 10 μM protein, 1 mM GTP, 25 °C
  impact on FtsZ polymerization dynamics (A340): increases both the kinetics and extent
[6]; wild-type SaFtsZ, 10 μg/mL
  impact on SaFtsZ polymerization (A340): stimulatory impact
[20]
  impact on FtsZ polymerization dynamics (A340): increases both the kinetics and extent

## CC(C)(C)c1ccc(-c2ccnc(CNC(=N)N)c2)cc1 [compound 14, 1-((4-(4-(tert-Butyl)phenyl)pyridin-2-yl)methyl)guanidine]
[8]
  AcrAB efflux pump substrate (inferred from MIC N43 vs W4573): substrates of the AcrAB efflux pump
[21]
  binding to FtsZ (qualitative; Kd not quantifiable): weak nature of the binding interactions
[19]
  binding to FtsZ (qualitative; Kd not quantifiable): weak nature of the binding interactions
[22]
  binding to FtsZ (qualitative; Kd not quantifiable): weak nature of the binding interactions

## CC(C)(C)c1ccc(-c2cc(CNC(=N)N)ncn2)cc1 [compound 15, 1-((6-(4-(tert-Butyl)phenyl)pyrimidin-4-yl)methyl)guanidine]
[8]
  AcrAB efflux pump substrate (inferred from MIC N43 vs W4573): substrates of the AcrAB efflux pump
[21]
  binding to FtsZ (qualitative; Kd not quantifiable): weak nature of the binding interactions
[19]
  binding to FtsZ (qualitative; Kd not quantifiable): weak nature of the binding interactions
[22]
  binding to FtsZ (qualitative; Kd not quantifiable): weak nature of the binding interactions

## COC(=O)Nc1nc2cc(C(=O)c3cccs3)ccc2[nH]1 [nocodazole]
[9]; 10 μg/mL
  impact on tubulin polymerization (A340): expected inhibitory impact

## CC(=O)O[C@H]1C(=O)[C@@]2(C)[C@H]([C@H](OC(=O)c3ccccc3)[C@]3(O)C[C@H](OC(=O)[C@H](O)[C@@H](NC(=O)c4ccccc4)c4ccccc4)C(C)=C1C3(C)C)[C@]1(OC(C)=O)CO[C@@H]1C[C@@H]2O [paclitaxel]
[9]; 25 μg/mL
  impact on tubulin polymerization (A340): expected stimulatory impact

## CO[C@H]1/C=C/O[C@@]2(C)Oc3c(C)c(O)c4c(O)c(c(/C=N/N5CCN(C)CC5)c(O)c4c3C2=O)NC(=O)/C(C)=C\C=C\[C@H](C)[C@H](O)[C@@H](C)[C@@H](O)[C@@H](C)[C@H](OC(C)=O)[C@@H]1C [rifampicin, reference compound]
[23]
  rate of induced spontaneous mutants in S. aureus: 10^−6 to 10^−8
[14]
  agent-containing plates on which colonies were observed: 100%

## oxacillin
[24]
  MIC: >64.0 µg/mL
[25]
  MIC: 8.0 µg/mL
[26]
  MIC: >64.0 µg/mL
[27]
  MIC: 64.0 µg/mL
[28]
  MIC: 0.063 µg/mL
[6]; SaFtsZ
  extent of stimulation of FtsZ polymerization (A340): negligible impact
